Consider 12 compounds from ChEMBL document CHEMBL1144042, “Cytotoxic simplified tubulysin analogues” (J Med Chem, 2008).

One experiment deals with 1A9. Description: Cytotoxicity against human 1A9 cells. It counts as functional, cell-based.
The nature of experiment [1]: Inhibition of rat brain tubulin polymerization. In a few lines: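 Rat brain tubulin (10 µM) mixed on ice with test compound at 0.5, 1, 2 and 4 µM in 0.8 M sodium glutamate, pH 6.6, with 0.4 mM GTP. Samples then warmed to 33 °C. Polymerization followed over time as optical density at 350 nm. IC50 taken from the concentration series.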
A short description of experiment [2]: Anticancer activity against multidrug-resistant human KBV1 cells. Format: functional, cell-based. Particulars: KB-V1.
For a further experiment, the system named is HCT-15. Kind of experiment: Anticancer activity against multidrug-resistant human HCT15 cells. It counts as functional.

What is called IC50 is the midpoint of a concentration-inhibition curve. Read a low IC50 as inhibition by little substance. What is called GI50 is the concentration giving 50% growth inhibition.

In the experiment on 1A9, `CC[C@@H](C)[C@H](NC(=O)[C@@H]1CCCCN1)C(=O)N[C@H](CC(=O)c1nc(C(=O)N[C@@H](Cc2ccccc2)C[C@H](C)C(=O)O)cs1)C(C)C` yielded an IC50 of 24000 nM.
Still for that read-out and setting: as for `CC[C@@H](C)[C@H](NC(=O)[C@H]1CCCCN1)C(=O)N[C@H](CC(=O)c1nc(C(=O)N[C@@H](Cc2ccccc2)C[C@H](C)C(=O)O)cs1)C(C)C`, the figure is 23000 nM.
For the compound `CCC(C)[C@H](NC(=O)[C@H]1CCCCN1C)C(=O)N[C@H](CC(=O)c1nc(C(=O)N[C@@H](Cc2ccccc2)C[C@H](C)C(=O)O)cs1)C(C)C` (single isomer, unassigned), the results for the IC50 (with 1A9; in experiment [1]) were 200 nM and 1800 nM, respectively.
In turn, `CCC(C)[C@H](NC(=O)[C@@H]1CCCN1)C(=O)N[C@H](CC(=O)c1nc(C(=O)N[C@@H](Cc2ccccc2)C[C@H](C)C(=O)O)cs1)C(C)C` (single isomer, unassigned) displayed a concentration for half-maximal inhibition (IC50) in the experiment on 1A9 above 33000 nM.
Compound `CCC(C)[C@H](NC(=O)[C@@H]1CCCCN1C)C(=O)N[C@H](CC(=O)c1nc(C(=O)N[C@@H](Cc2ccccc2)C[C@H](C)C(=O)O)cs1)C(C)C` (single isomer, unassigned) displayed an IC50 in the experiment on 1A9 of 25000 nM. This counts as double-digit micromolar.
In the experiment on 1A9, `CCC(C)[C@H](NC(=O)[C@@H]1CCCN1C)C(=O)N[C@H](CC(=O)c1nc(C(=O)N[C@@H](Cc2ccccc2)C[C@H](C)C(=O)O)cs1)C(C)C` (single isomer, unassigned) came in with an IC50 of 18000 nM.
Regarding `CCC(C)[C@H](NC(=O)[C@H]1CCCN1C)C(=O)N[C@H](CC(=O)c1nc(C(=O)N[C@@H](Cc2ccccc2)C[C@H](C)C(=O)O)cs1)C(C)C` (single isomer, unassigned), the IC50 was found to be 800 nM in the experiment on 1A9 and 1000 nM in experiment [1].
Take `CCC(C)[C@H](NC(=O)[C@H]1CCCN1)C(=O)N[C@H](CC(=O)c1nc(C(=O)N[C@@H](Cc2ccccc2)C[C@H](C)C(=O)O)cs1)C(C)C` (single isomer, unassigned): in the experiment on 1A9, the IC50 was above 33000 nM.
Regarding `CCC(C)[C@H](NC(=O)[C@H]1CCCCN1C)C(=O)N(COC(=O)CC(C)C)[C@H](C[C@@H](OC(C)=O)c1nc(C(=O)N[C@@H](Cc2ccccc2)C[C@H](C)C(=O)O)cs1)C(C)C` (single isomer, unassigned) [TUBULYSIN D], in experiment [2], the IC50 was 0.31 nM.
In turn, `COc1cc([C@@H]2c3cc4c(cc3[C@H](O)[C@H]3COC(=O)[C@H]23)OCO4)cc(OC)c1OC` [PODOFILOX] showed an IC50 in the experiment with 1A9 of 3 nM. This counts as single-digit nanomolar.
For `CN[C@H](C(=O)N[C@H](C(=O)N(C)[C@H](/C=C(\C)C(=O)O)C(C)C)C(C)(C)C)C(C)(C)c1ccccc1` [TALTOBULIN], the IC50 in the experiment with 1A9 was determined as 0.03 nM; in experiment [1] it was 1000 nM.
For the compound `CC[C@@H](C)[C@H](NC(=O)[C@H]1CCCCN1C)C(=O)N(COC(=O)CC(C)C)[C@H](C[C@@H](OC(C)=O)c1nc(C(=O)N[C@@H](Cc2ccc(O)cc2)C[C@H](C)C(=O)O)cs1)C(C)C` [TUBULYSIN A], in the experiment with HCT-15, halving of growth (GI50) required 0.12 nM.
